Test results: ChEMBL document CHEMBL4699543, “Preparation and evaluation of soluble epoxide hydrolase inhibitors with improved physical properties and potencies for treating diabetic neuropathic pain” (Bioorg Med Chem, 2020)
One block for each compound: values may come before it.

Assays:
[1] = Lipophilicity, logP of compound at 100 uM incubated for 90 mins by HPLC analysis; format: physicochemical; details: for logP: 100 µM
[2] = AUC in mouse at 0.3 mg/kg, po; format: ADME, organism-based; design: dose 0.3 mg/kg; details: in vivo
Method in brief: (§1)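 Mice (n=4) given oral gavage cassette of 4 compounds, each 0.3 mg/kg, dissolved in 20% PEG400 in oleic acid rich triglycerides; plasma PK parameters calculated by one-compartment model.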

[3] = Half life in mouse at 0.3 mg/kg, po; format: ADME, organism-based; details: in vivo; method in brief: as §1
[4] = Cmax in mouse at 0.3 mg/kg, po; format: ADME, organism-based; design: route oral, dose 0.3 mg/kg; details: in vivo; method in brief: as §1
[5] = Tmax in mouse at 0.3 mg/kg, po; format: ADME, organism-based; details: in vivo; method in brief: as §1

SMILES: CC[C@H](C)C(=O)N1CCC(NC(=O)Nc2ccc(OC(F)(F)F)c(OC(F)(F)F)c2)CC1
logP [1]: 10.62

SMILES: CCOC(=O)N1CCC(NC(=O)Nc2ccc(OC(F)(F)F)c(F)c2)CC1
logP at […], 100 µM [1]: 5.94

SMILES: O=C(Nc1ccc(C(F)(F)F)c(F)c1)NC1CCN(C(=O)C2(C(F)(F)F)CC2)CC1
logP at […], 100 µM [1]: 5.52

SMILES: CCC(=O)N1CCC(NC(=O)Nc2ccc(C(F)(F)F)c(F)c2)CC1
logP at […], 100 µM [1]: 3.76

SMILES: CC[C@H](C)C(=O)N1CCC(NC(=O)Nc2ccc(OC(F)(F)F)c(Cl)c2)CC1
logP at […], 100 µM [1]: 7.7

SMILES: O=C(Nc1ccc(C(F)(F)F)cc1)NC1CCN(C(=O)C2=COCC2)CC1
logP at […], 100 µM [1]: 3.37

SMILES: Cc1occc1C(=O)N1CCC(NC(=O)Nc2ccc(OC(F)(F)F)cc2)CC1
logP at […], 100 µM [1]: 4.3

SMILES: CC[C@H](C)C(=O)N1CCC(NC(=O)Nc2ccc(C(F)(F)F)cc2)CC1
logP at […], 100 µM [1]: 3.84

SMILES: CC[C@H](C)C(=O)N1CCC(NC(=O)Nc2ccc(OC(F)(F)F)c(Br)c2)CC1
logP at […], 100 µM [1]: 8.07

SMILES: CC[C@H](C)C(=O)N1CCC(NC(=O)Nc2ccc(OC(F)(F)F)c(C(F)(F)F)c2)CC1
logP [1]: 9.02

SMILES: CC[C@H](C)C(=O)N1CCC(NC(=O)Nc2ccc(OC(F)(F)F)c(F)c2)CC1
AUC [2]: 2.17 µM·h
half-life [3]: 3.3 h
Cmax [4]: 166 nM
Tmax [5]: 5.2 h

SMILES: O=C(Nc1ccc(OC(F)(F)F)c(F)c1)NC1CCN(C(=O)C2(C(F)(F)F)CC2)CC1
logP at […], 100 µM [1]: 5.94

SMILES: CCC(=O)N1CCC(NC(=O)Nc2ccc(OC(F)(F)F)c(F)c2)CC1
AUC [2]: 13 µM·h
half-life [3]: 13 h
Cmax [4]: 479 nM
Tmax [5]: 6.7 h

SMILES: O=C(Nc1ccc(OC(F)(F)F)cc1)NC1CCN(C(=O)C2CCOCC2)CC1
AUC [2]: 6.37 µM·h
half-life [3]: 6.3 h
logP at […], 100 µM [1]: 3.26
Cmax [4]: 381 nM
Tmax [5]: 4.2 h

SMILES: CCOC(=O)N1CCC(NC(=O)Nc2ccc(C(F)(F)F)c(F)c2)CC1
logP at […], 100 µM [1]: 5.46

SMILES: CC[C@H](C)C(=O)N1CCC(NC(=O)Nc2ccc(C(F)(F)F)cn2)CC1
logP [1]: 3.22

SMILES: O=C(Nc1ccc(C(F)(F)F)cc1)NC1CCN(C(=O)c2cc[nH]c2)CC1
logP at […], 100 µM [1]: 3.26

Results, then the compound that gave them:

logP at […], 100 µM [1]: 3.93
SMILES: O=C(Nc1ccc(OC(F)(F)F)c(F)c1)NC1CCN(C(=O)N2CCOCC2)CC1

AUC [2]: 0.785 µM·h
half-life [3]: 3.2 h
Cmax [4]: 112 nM
Tmax [5]: 2.1 h
SMILES: O=C(Nc1ccc(OC(F)(F)F)c(F)c1)NC1CCN(C(=O)C2CCCOC2)CC1 (stereo not given)

logP at […], 100 µM [1]: 4.19
SMILES: O=C(Nc1ccc(OC(F)(F)F)c(F)c1)NC1CCN(C(=O)C2CC2)CC1

logP at […], 100 µM [1]: 3.41
SMILES: O=C(Nc1ccc(C(F)(F)F)cc1)NC1CCN(C(=O)C2CCCOC2)CC1 (stereo not given)

AUC [2]: 10.9 µM·h
half-life [3]: 6.6 h
Cmax [4]: 423 nM
Tmax [5]: 10 h
SMILES: CC(C)C(=O)N1CCC(NC(=O)Nc2ccc(OC(F)(F)F)c(F)c2)CC1

logP at […], 100 µM [1]: 3.94
SMILES: O=C(Nc1ccc(C(F)(F)F)c(F)c1)NC1CCN(C(=O)C2CC2)CC1

AUC [2]: 0.483 µM·h
half-life [3]: 3.1 h
Cmax [4]: 38 nM
Tmax [5]: 6.5 h
SMILES: O=C(Nc1ccc(OC(F)(F)F)cc1)NC1CCN(C(=O)C2CCCOC2)CC1 (racemic)

logP at […], 100 µM [1]: 3.84
SMILES: O=C(Nc1ccc(C(F)(F)F)c(F)c1)NC1CCN(C(=O)C2CCCOC2)CC1 (stereo not given)

logP at […], 100 µM [1]: 3.52
SMILES: O=C(Nc1ccc(C(F)(F)F)c(F)c1)NC1CCN(C(=O)C2CCOCC2)CC1

AUC [2]: 5.56 µM·h
half-life [3]: 4.3 h
logP at […], 100 µM [1]: 3.73
Cmax [4]: 332 nM
Tmax [5]: 6.5 h
SMILES: O=C(Nc1ccc(OC(F)(F)F)c(F)c1)NC1CCN(C(=O)C2CCOCC2)CC1
